Screens (PubChem BioAssay)
aDG glyco act – increases alpha dystroglycan glycosylation; hit rate 0.22% among 360,000; activation, % at 10 µM; Pro5-aDG cells, alpha-DG glycosylation AlphaScreen (IIH6); 0% Pro5, 100% B10-LARGE cell signal;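 active means activation of at least 8% versus controls, or a plate z-score of at least 8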;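 further: Pro5 are CHO cells carrying HIG-tagged alpha-DG that lacks glycosylation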
NR3A LBD binder – NR3A (human) ligand-binding domain modulation. NR3A LBD differential scanning fluorimetry, Tm shift; 0% = protein alone, 100% = glycine-bound protein. Tm shift relative to glycine control, % at 25 µM. hit rate 2.5% among 340,000;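 active means melting temperature shift of at least 10% of the positive control shift, at one fixed dose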
proCasp3 act – procaspase-3 (human) activation; recombinant procaspase-3 D3A, Ac-DEVD-pNA absorbance 405 nm; activation, % at 8.5 µM; hit rate 0.11% among 330,000;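 active means activation above the mean of all tested compounds plus 3 SD, cut at about 21% in these data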;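 further: 0% = DMSO alone and 100% = DMSO wells spiked with extra 5 µM PC-3 D3A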
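assay system = Procaspase-3 D3A mutant | signal = absorbance at 405 nm, 0 and 120 min | times = 1 h preincubation plus 2 h reaction at 25 °C | repeats = single replicate | read-out = % activation between DMSO and enzyme-spiked controls | medium = Zinc-free HEPES saline buffer with Triton X-100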
MPTP inh – blocks calcium-induced mitochondrial swelling; isolated mouse mitochondria, Ca2+ swelling absorbance, 30 min; inhibition, % at 10 µM; hit rate 1.4% among 360,000; AID 602449;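 active means inhibition of 50% or more, scaled per plate between neutral and stimulator controls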;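 further: 0% = DMSO wells given calcium and 100% = 1 mM EGTA wells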
proCasp7 act – counter-screen for procaspase-3 activators: activators of human procaspase-7; hit rate 0.093% among 330,000; activation, % at 8.5 µM; recombinant procaspase-7, Ac-DEVD-pNA absorbance 405 nm; D23A/D198A/D206A triple mutant, cannot self-cleave; scale: DMSO 0, 5 µM enzyme 100; P55210;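 active means percent activation above the screen-wide mean plus 3 SD, cut at about 25% in these data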
Target sequence (P55210 whole entry D23A/D198A/D206A): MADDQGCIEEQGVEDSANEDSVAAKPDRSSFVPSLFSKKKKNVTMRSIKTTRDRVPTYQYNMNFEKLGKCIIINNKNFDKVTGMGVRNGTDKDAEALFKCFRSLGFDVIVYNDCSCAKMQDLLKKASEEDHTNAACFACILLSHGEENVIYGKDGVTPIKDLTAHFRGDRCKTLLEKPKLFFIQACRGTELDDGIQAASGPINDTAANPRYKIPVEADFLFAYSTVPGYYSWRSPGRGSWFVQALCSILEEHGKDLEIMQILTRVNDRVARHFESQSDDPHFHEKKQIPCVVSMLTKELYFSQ
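buffer or medium = Zinc-free HEPES/NaCl buffer, pH 7.4 | material = Procaspase-7 triple mutant (PC-7 D3A) | input = 2 µM procaspase-7 mutant as dispensed | signal = Epi-absorbance of released pNA at 405 nm, two timepoints | timing = 1 h preincubation, 2 h reaction | replicates = singlicate compound testing | evaluation = % activation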
Rh123 counter – membrane potential counter-screen of mitochondrial pore inhibitors; AID 624504; inhibition, % at 10 µM; shares compounds with MPTP inh; isolated mitochondria, Rhodamine 123 fluorescence; hit rate 78% among 5,000; in the data active means inhibition above about 22%;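 further: 0% = DMSO vehicle and 100% = positive control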
MPTP swell DR – MPTP inhibition, dose response swelling confirmation | shares compounds with MPTP inh | isolated mitochondria swelling, absorbance | IC50, µM | hit rate 58% among 780; in the data active means IC50 below about 20 µM
MPTP cs DR – MPTP inhibitor counter-screen activity, dose response | shares compounds with MPTP inh | isolated mitochondria counterscreen, fluorescence read-out | IC50, µM | hit rate 49% among 780 | AID 651564; in the data active means IC50 below about 80 µM
Active calls of the source: *; i = inactive; . = no result shown; + = active, no number. In the library only some 3.7% were active in any assay of this set; here they are far more common.

SMILES	aDG glyco act	NR3A LBD binder	proCasp3 act	MPTP inh	proCasp7 act	Rh123 counter	others
Cc1c(/C=N/NC(=O)c2ccccc2O)c2ccccn2c1C(=O)c1ccc(F)cc1	0	14*	-11	98*	1	56*
CCOC(=O)Cc1csc(NC(=O)Nc2ccc(OC(F)(F)F)cc2)n1	2	-11	4	84*	0	68*
CC(C)(C)c1ccc(CNc2ccc([N+](=O)[O-])cn2)cc1	0	-11	-6	56*	5	75*
O=[N+]([O-])c1ccc(NN=Cc2cccc([N+](=O)[O-])c2)cc1	0	34*	.	92*	.	65*
Cc1cc2c(cc1C)CSC(c1ccc(O)cc1)SC2	0	8	3	2	2	.
CN1CCc2c(OCC(=O)N3CCC(Cc4ccccc4)CC3)cccc2C1=O	1	-2	-2	82*	-1	49*
O=C(Nc1ccc(OC(F)(F)F)cc1)Oc1ccccc1N1CCCCC1	0	13*	-5	82*	2	89*
Cc1cccc(C(=O)Oc2ccccc2/C=N/Nc2ccc([N+](=O)[O-])cc2)c1	0	14*	-1	67*	-3	78*
COc1cccc(-c2nc(CN3CCN(C(=O)c4ccco4)CC3)c(C)o2)c1OC	0	.	.	1	.	.
O=C(CCN1C(=O)/C(=C\c2ccccc2)SC1=S)NNC(=O)c1cccnc1	1	1	-1	80*	1	70*
N#Cc1c(-c2cccs2)nc(SCc2ccc(Cl)cc2)[nH]c1=O	0	-10	.	96*	.	71*
CCOC(=O)c1ccc(NC(=O)Nc2ccc(Cl)cn2)cc1	0	-3	3	15	0	.
COCCn1c(C)cc(C(=O)CSc2nc3ccccc3c(=O)[nH]2)c1C	2	2	1	64*	4	14	MPTP swell DR=i;MPTP cs DR=45*
CCn1c(O)c(/C=C2\C=Nc3ccccc32)sc1=Nc1ccccc1	0	12*	-1	53*	-11	59*
Cn1nc(C(F)(F)F)c(-c2ccc(F)cc2)c1NC(=O)Nc1ccc(F)cc1	0	-1	-6	74*	1	89*
N#C/C(=N\Nc1ccc(S(=O)(=O)N2CCc3ccccc32)cc1)C(N)=S	-1	23*	-37	99*	-26	67*
Cc1ccc(CN2C(=O)C(CC(C)C)Nc3ncnc(N4CCCCC4)c32)cc1 (configuration not stated)	0	.	.	-1	.	.
CN1C(=O)C(CC#N)(C2(CC#N)C(=O)N(C)c3ccccc32)c2ccccc21 (configuration not stated)	0	0	.	0	.	.
O=C(CCc1ccc(Oc2cc([N+](=O)[O-])cc([N+](=O)[O-])c2)cc1)Nc1cccc(Cl)c1	2	11*	-1	97*	1	78*
CC(=CC(=O)c1ccccc1)c1ccccc1	0	1	.	1	.	.
OCCNCc1cccc(OCc2ccc(Cl)cc2)c1	1	-1	6	64*	-3	-9	MPTP swell DR=5.6*;MPTP cs DR=>80
COc1cc(OC)c(NC(=S)Nc2cccc(C)c2)cc1Cl	0	-6	-3	1	-10	.
CN1CCN(c2ncnc3c2c(-c2ccccc2)cn3-c2ccc(F)cc2)CC1	0	-2	-5	80*	-3	-5	MPTP swell DR=20*;MPTP cs DR=>80
CCCSc1nnc(NC(=O)Nc2ccc(F)cc2)s1	0	2	-13	86*	-2	98*
Cc1cc(C)cc(CC(Cc2nc3ccccc3[nH]2)c2nc3ccccc3[nH]2)c1 (configuration not stated)	0	-7	-1	96*	10	108*
CCOC(=O)c1sc(NC(=O)CSc2nccc(C)n2)c(C#N)c1C	0	6	8	-1	-4	.
OC(CNCC1CCCO1)Cn1c2ccccc2c2ccccc21 (configuration not stated)	1	0	0	74*	8	-9	MPTP swell DR=10*;MPTP cs DR=>80
